Results on one molecule are retold here after ChEMBL document CHEMBL4665734, “Optimization of globomycin analogs as novel gram-negative antibiotics” (Bioorg Med Chem Lett, 2020).

Data set [1] is described as follows: Lipophilicity, logD of the compound at pH 7.4. The conditions noted are these: buffer, pH 7.4, logD.
Data set [2] is described as follows: Stability of the compound in human plasma assessed as parent compound remaining after 24 hrs. The conditions noted are these: read-out: Stabilty. The format is ADME, cell-free. The gist of the method:
(§1)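 Test compound incubated for 24 hour in human, rat or mouse plasma. Stability is reported as the percentage of parent compound remaining.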

Data set [3] in a line: Stability of the compound in mouse plasma assessed as parent compound remaining after 24 hrs. The format is ADME, cell-free. Particulars: read-out: Stabilty. The gist of the method:
as §1

A short description of data set [4]: Stability of the compound in rat plasma assessed as parent compound remaining after 24 hrs. Particulars: read-out: Stabilty. The format is ADME, cell-free. The gist of the method:
as §1

Data set [5] is described as follows: Protein binding in rat plasma. The conditions noted are these: read-out: PPB (converted). The format is ADME, cell-free.
Data set [6] can be described thus: Protein binding in mouse plasma. The format is ADME, cell-free. The conditions noted are these: read-out: PPB (converted).
Data set [7] is described as follows: Clearance in rat liver microsomes. The format is ADME, Microsome. The gist of the method: (§2)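 Intrinsic clearance in rat or mouse liver microsomes, expressed in mL/min/kg.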
Data set [8] is described as follows: Clearance in mouse liver microsomes. The format is ADME, Microsome. The gist of the method:
as §2
For orientation: Microsomes from liver hold many membrane-bound enzymes, among them those of drug oxidation.

A short description of data set [9]: Clearance in iv dosed mouse. The format is ADME, organism-based. Particulars: in vivo.
Data set [10] in a line: Half life in iv dosed mouse. The format is ADME, organism-based. The conditions noted are these: in vivo.
Data set [11] has as its system Escherichia coli. Briefly: Inhibition of LspA in Escherichia coli CFT073imp4213 harboring outer membrane-permeable mutant assessed as inhibition of bacterial growth. The gist of the method: (§3)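 Read-out is the minimum inhibitory concentration, reported in µM.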
The test system of another data set is Escherichia coli CFT073. Put plainly: Inhibition of LspA in wild type Escherichia coli CFT073 assessed as inhibition of bacterial growth. The gist of the method:
as §3

Data set [12] is described as follows: Growth inhibition of Staphylococcus aureus USA300.
The next data set has as its system Enterobacter cloacae. Briefly: Inhibition of LspA in Enterobacter cloacae assessed as inhibition of bacterial growth.
In the next data set the test system is Klebsiella pneumoniae. Put plainly: Inhibition of LspA in Klebsiella pneumoniae assessed as inhibition of bacterial growth.
Another data set deals with Pseudomonas aeruginosa. Put plainly: Inhibition of LspA in Pseudomonas aeruginosa assessed as inhibition of bacterial growth.
The next data set deals with Acinetobacter baumannii. Briefly: Inhibition of LspA in Acinetobacter baumannii assessed as inhibition of bacterial growth.
The subject of another data set is Jurkat. Put plainly: Cytotoxicity against human Jurkat cells. The format is cell-based. The gist of the method:
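Jurkat cell growth assay. Result reported as antiproliferative EC50.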

Data set [13] concerns Escherichia coli. Briefly: In vivo inhibition of LspA in Escherichia coli 25922 infected in iv infused mouse neutropenic thigh infection model assessed as reduction in CFU infused for 20 hrs. The format is functional, organism-based. The conditions noted are these: ATCC 25922. The gist of the method: (§4)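 Neutropenic mouse thigh model infected with E. coli 25922. Compound given by IV infusion over 20 hour. Average blood concentration was measured during the infusion, and thigh CFU was compared with vehicle-treated animals.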

Data set [14] in a line: Drug concentration in blood of iv dosed mouse infected with Escherichia coli 25922 infused for 20 hrs. The format is ADME, organism-based. The conditions noted are these: read-out: Ct. The gist of the method: as §4
Data set [15] in a line: Protein binding in plasma of iv dosed mouse infected with Escherichia coli 25922 assessed as free fraction. The format is ADME, organism-based.
A short description of data set [16]: Unbound drug concentration in plasma of iv dosed mouse infected with Escherichia coli 25922. The format is ADME, organism-based. The conditions noted are these: in vivo. The gist of the method:
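Same infected neutropenic mouse thigh model (E. coli 25922, 20 hour IV infusion). Unbound concentration was derived from the average blood concentration and the free fraction in mouse plasma.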

The test system of data set [17] is Escherichia coli ATCC 25922. Put plainly: Inhibition of LspA in wild type Escherichia coli 25922 assessed as inhibition of bacterial growth. The gist of the method: as §3

Converted amounts (≈) assume the structure as drawn. The source made the active and inactive calls. No cut-off for these calls is given here. Starred links: 1 amine or outer side, 2 acyl side, 3 side chain; linkers in the order of their positions; H or OH if unused. Non-standard residues stand in square brackets, D forms with d. Residues, ends and D or L forms follow the SMILES beside them. *: point of attachment. X1 = CCCCCC[C@@H](OC[C@@H](C)N[*:1])[C@@H](C)C(=O)[*:2]; Gly(cHept) = N[C@H](C(=O)O)C1CCCCCC1; NMeNva = CCC[C@H](NC)C(=O)O; X2 = NC[C@H]1C[C@H](*)C1; Dap = NC[C@H](N)C(=O)O

As usually defined, the logD is lipophilicity at a set pH, counting ionised and neutral species. A word on the clearance: it is the volume of plasma or blood freed of the substance per unit of time. What is called half-life is how long it takes for the measured level to halve. Read a high half-life as slow loss. The EC50 is the concentration needed to bring the measured effect to its halfway point. Molecule `CCCCCC[C@H]1OC[C@@H](C)NC(=O)[C@H](CO[C@H]2C[C@H](CN)C2)NC(=O)[C@H](CN)NC(=O)[C@H](C2CCCCCC2)NC(=O)[C@H](CCC)N(C)C(=O)[C@@H]1C` (cyclo([Dap]S(X2)[X1][NMeNva][Gly(cHept)])) yielded a logD in data set [1] of 1.6. In addition, the remaining at 24 h in data set [2] was determined as 98%; in [3], 101%; in data set [4] it was 96%. For the same molecule, the values for the fraction unbound in data set [5], in data set [6] and in data set [15] were 0.033, 0.011 and 0.011, respectively. Besides, the CLhep predicted was 20 mL/min/kg in [7] and 43 mL/min/kg in [8]. For the same molecule, in data set [9], the clearance amounted to 2.9 mL/min/kg. Moreover, in [10], the half-life is 4 h. Further, the MIC came to 0.048 µM (≈ 0.036 µg/mL) with Escherichia coli [11]; 3.1 µM (≈ 2.33 µg/mL) with Escherichia coli CFT073; 50 µM (≈ 37.5 µg/mL) in [12]; 6.3 µM (≈ 4.73 µg/mL) with Enterobacter cloacae; 18 µM (≈ 13.5 µg/mL) with Klebsiella pneumoniae; 100 µM (≈ 75 µg/mL) in the data set with Pseudomonas aeruginosa. The MIC stood at 18 µM (≈ 13.5 µg/mL) in the data set on Acinetobacter baumannii and 3.1 µM (≈ 2.33 µg/mL) in data set [17]. This molecule had an EC50 with Jurkat above 100 µM. In addition, in the data set with Escherichia coli [13], the result was inactive. Besides, the concentration at 20 h in data set [14] is 27 µM. For the same molecule, the “Cp(f)” value in [16] is 0.3 µM.
